# Assays:
# [1] = target: T1, Mineralocorticoid receptor (Rattus norvegicus) (UniProt P22199); assay: Displacement of [3H]aldosterone from mineralocorticoid receptor
# T1 sequence (whole entry): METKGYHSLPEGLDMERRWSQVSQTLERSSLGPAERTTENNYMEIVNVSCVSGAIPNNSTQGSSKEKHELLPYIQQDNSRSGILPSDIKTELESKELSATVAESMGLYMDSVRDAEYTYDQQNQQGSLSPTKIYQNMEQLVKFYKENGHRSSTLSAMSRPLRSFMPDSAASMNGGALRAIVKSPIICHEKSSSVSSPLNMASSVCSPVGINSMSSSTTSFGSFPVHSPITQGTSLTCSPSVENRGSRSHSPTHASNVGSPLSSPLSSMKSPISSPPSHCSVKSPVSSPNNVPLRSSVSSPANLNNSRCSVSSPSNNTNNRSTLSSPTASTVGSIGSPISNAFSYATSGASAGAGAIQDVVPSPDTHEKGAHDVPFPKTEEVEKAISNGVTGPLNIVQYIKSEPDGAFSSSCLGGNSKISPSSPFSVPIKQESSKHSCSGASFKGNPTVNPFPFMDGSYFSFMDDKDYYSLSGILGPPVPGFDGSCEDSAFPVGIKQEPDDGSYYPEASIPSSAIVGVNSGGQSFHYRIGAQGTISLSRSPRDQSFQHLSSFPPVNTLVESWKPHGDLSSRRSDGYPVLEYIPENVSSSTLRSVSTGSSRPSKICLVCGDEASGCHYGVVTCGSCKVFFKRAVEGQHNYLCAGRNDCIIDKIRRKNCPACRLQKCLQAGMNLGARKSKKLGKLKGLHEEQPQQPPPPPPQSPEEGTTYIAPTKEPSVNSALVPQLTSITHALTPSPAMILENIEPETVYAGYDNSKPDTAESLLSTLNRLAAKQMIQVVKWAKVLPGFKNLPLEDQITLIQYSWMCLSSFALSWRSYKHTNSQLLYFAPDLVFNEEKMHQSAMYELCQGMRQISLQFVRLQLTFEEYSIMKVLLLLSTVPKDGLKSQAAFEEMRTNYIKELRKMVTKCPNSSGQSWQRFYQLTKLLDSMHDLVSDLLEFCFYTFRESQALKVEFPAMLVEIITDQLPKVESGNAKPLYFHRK
# Summary of the method: (§1)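 Competition binding against [3H]aldosterone at the mineralocorticoid steroid-receptor complex. Each spirolactone competitor was tested at 8 × 10^-8 M, with unlabeled aldosterone at the same concentration as reference. Incubation ran 40 min at 25 °C. Labeled aldosterone still receptor-bound afterwards was measured, and binding affinity was expressed relative to aldosterone.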
# [2] = target: T1, Mineralocorticoid receptor (Rattus norvegicus); assay: Ratio of [3H]aldosterone binding with 8*10e-8 M aldosterone to [3H]aldosterone binding with 8*10e-8 M competitor at Mineralocorticoid receptor; summary of the method: as §1
SMILES,Binding [1],Relative binding affinity [2]
C[C@]12C=CC(=O)C=C1CCC1C2CC[C@@]2(C)C1CC[C@@]21CCC(=O)O1 (some centres undefined),53.5%,0.15
CC12C(=CC(=O)C3CC31)[C@H]1CC1C1C2CCC2(C)C1CCC21CCC(=O)O1 (some centres undefined),77.6%,0.1
CC12C=CC(=O)C=C1[C@H]1CC1C1C2CCC2(C)C1CCC21CCC(=O)O1 (some centres undefined),77%,0.1
CC12C(=CC(=O)C3CC31)[C@@H]1C[C@@H]1C1C2CCC2(C)C1CCC21CCC(=O)O1 (some centres undefined),55%,0.14
CC(=O)S[C@@H]1CC2=CC(=O)CC[C@]2(C)[C@H]2CC[C@@]3(C)[C@@H](CC[C@@]34CCC(=O)O4)[C@H]12,32.2%,0.24
C[C@]12CCC(=O)C=C1CC[C@@H]1[C@@H]2[C@@H](O)C[C@]2(C=O)[C@@H](C(=O)CO)CC[C@@H]12,7.8%,1
C[C@]12CCC(=O)C=C1CC[C@@H]1[C@@H]2CC[C@@]2(C)[C@H]1CC[C@@]21CCC(=O)O1,36%,0.22
C[C@]12CCC(=O)C=C1C=C[C@@H]1[C@@H]2CC[C@@]2(C)[C@H]1CC[C@@]21CCC(=O)O1,60%,0.13
CC12C=CC(=O)C=C1C=CC1C2CCC2(C)C1CCC21CCC(=O)O1 (centres undefined),76.6%,0.1
CC12C=CC(=O)C=C1[C@H]1C[C@H]1C1C2CCC2(C)C1CCC21CCC(=O)O1 (some centres undefined),53%,0.15
CC12CCC(=O)C=C1[C@@H]1C[C@@H]1C1C2CCC2(C)C1CCC21CCC(=O)O1 (some centres undefined),31.7%,0.25
CC12CCC(=O)C=C1[C@H]1C[C@H]1C1C2CCC2(C)C1CCC21CCC(=O)O1 (some centres undefined),66%,0.12

# — ChEMBL document CHEMBL1121702, “A structure-activity relationship study of spirolactones. Contribution of the cyclopropane ring to antimineralocorticoid activity” (J Med Chem, 1981)
